# From PubChem
# A selection: hits, their analogues and other compounds. The true share with any hit is near 3.4%.
# CHT inh: inhibits the human high affinity choline transporter. Q9GZV3. CHT-expressing cells, membrane potential dye, choline response; stronger effect = lower value. B-score at 10 µM. 310,000 compounds, 0.86% hits;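 active means B-score over 3 SD under the library average, and starting fluorescence ratio not unusually high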;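 further: choline stimulus applied at its EC90 after an EC20 pre-addition; B-score computed on integrated fluorescence ratio after choline addition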
# VIM-2 inhibitor: blocks Pseudomonas aeruginosa VIM-2 metallo-beta-lactamase. purified VIM-2, nitrocefin hydrolysis, epi-absorbance fluorescence. inhibition, % at 5.6 µM. AID 1527. 290,000 compounds, 0.89% hits;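 active means inhibition above the mean of all tested compounds plus 3 SD, cutoff set per screening run, cut at about 7.5% in these data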;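 further: red hydrolysis product quenches plate fluorescence so inhibitors raise well fluorescence; 0% = enzyme with DMSO and 100% = DMSO without enzyme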
# IMP-1 inhibitor: inhibitors of Pseudomonas aeruginosa IMP-1 metallo-beta-lactamase | AID 1556 | inhibition, % at 5.6 µM | 290,000 compounds, 0.45% hits | purified IMP-1, nitrocefin hydrolysis, epi-absorbance fluorescence;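 active means inhibition above the mean plus 3 SD of all compounds in the same screening run, cut at about 4.5% in these data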;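 further: 0% = IMP-1 with DMSO and 100% = DMSO wells lacking enzyme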
#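 assay system = purified recombinant IMP-1 metallo-beta-lactamase enzyme | schedule = 15 min preincubation plus 25 min reaction at 25 °C | signal = Epi-absorbance fluorescence, 480 nm excitation, 530 nm emission | read-out basis = percent inhibition from optical density relative to buffer-blank wells | controls = IMP-1 with DMSO as 0%, enzyme-free DMSO as 100%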
# ANO1 block: inhibitors of mouse TMEM16A calcium-activated chloride channel; Q8BHY3; HEK293 TMEM16A/YFP iodide influx fluorescence, ionomycin; normalized B-score (activity score, 25-100; higher = stronger inhibition) at 10 µM; 310,000 compounds, 1.2% hits; AID 588511;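 active means ratio plate-corrected score three or more library SD toward inhibition, starting fluorescence score within five deviations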;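 further: score derived from kinetic fluorescence span divided by baseline fluorescence per well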
# CHT PAM: human CHT allosteric activation | Q9GZV3 | CHT-expressing cells, membrane potential dye, choline EC20; stronger effect = higher value; LV-AA mutant CHT in HEK293 cells | B-score at 10 µM | 310,000 compounds, 0.49% hits;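 active means initial fluorescence not abnormally high and integrated response B-score, plate-corrected, over 3 SD above library mean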
# TMEM16A act: mouse TMEM16A channel activation, primary screen. Q8BHY3. HEK293 TMEM16A/YFP-H148Q/I152L, iodide quench fluorescence; stronger effect = lower value. B-score at 10 µM. 340,000 compounds, 0.3% hits. AID 623877;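 active means fluorescence-ratio B-score plate-corrected deviation score at least 3 library SD below zero, with starting fluorescence score within 5 deviations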;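 further: channel opened by trigger with iodide after compound preincubation; score built on the fluorescence ratio of max minus min over baseline; more negative score means more quench and so TMEM16A activation or potentiation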
# The depositor's hits bear a star; i = inactive; · = not tested or not shown.
SMILES,CHT inh,VIM-2 inhibitor,IMP-1 inhibitor,ANO1 block,CHT PAM,TMEM16A act
Cc1nnc(SCc2cc(=O)oc3ccc4ccccc4c23)n1Cc1ccccc1,i,6.3,-2.6,i,i,i
COc1ccc(CCN=C(N)NS(=O)(=O)c2ccc(OC)cc2)cc1,i,-3.3,-3.0,i,i,i
CCc1nn(CC(=O)NCCCN2CCc3ccccc3C2)c(=O)c2cc3sccc3n12,i,3.2,-3.3,100*,i,i
O=C(O)c1c(C(=O)O)c(-c2ccc(F)cc2)n2c1CCC2,i,10.6*,1.4,i,i,i
CCn1c(SCC(=O)NCC2CCCO2)nnc1-c1ccccc1 (stereo unspecified),i,-1.7,-4.5,i,i,i
Cc1c(CC(=O)O)c(=O)oc2cc3occ(-c4ccc(F)cc4)c3cc12,i,0.8,0.2,i,i,i
COc1ccc(O)c(-c2[nH]ncc2C(=O)c2cccc(C)c2)c1,i,-1.3,5.1*,i,i,i
Oc1[nH]c2ccccc2c1N=Nc1ccc(F)cc1,i,-1.6,-2.1,i,i,i
COc1cccc2c1cc1c(=O)n(CC(=O)NCCCc3ccccc3)nc(C)n12,i,-2.7,-3.6,i,i,i
CCCCn1c(N)c(N(CCOC)C(=O)CSc2nnc(-c3ccco3)n2CC)c(=O)[nH]c1=O,·,·,·,·,·,i
Nc1cc(N)nc(SCC(=O)NC(=O)NC2CCCC2)n1,·,·,·,·,·,i
Cc1csc(=O)n1CCC(=O)OCC(=O)c1c(N)n(CC(C)C)c(=O)n(C)c1=O,i,·,·,i,i,i
CC1CCCCN1C(=O)CN1C(=O)NC2(CCCCC2C)C1=O (stereo unspecified),·,·,·,·,·,i
CCn1c(CSCc2ccc(C)cc2)nnc1SCC(=O)N1CCN(c2ccccc2)CC1,i,1.7,-6.8,25*,i,i
C=CCn1c(CSCc2ccccc2)nnc1SCC(=O)N1CCN(c2ccccc2)CC1,i,-4.3,-4.8,i,i,i
Cc1ccc(NS(=O)(=O)c2ccc(C)c(C(=O)NCC(c3ccccc3)N(C)C)c2)cc1 (stereo unspecified),·,·,·,·,·,i
CCOc1ccc(CN(C)c2ccc(S(=O)(=O)N3CCN(C)CC3)cc2[N+](=O)[O-])cc1OC,·,·,·,·,·,i
CC(=O)N1CCN(c2nc(CC(C)C)c3c(c2C#N)CCC3)CC1,i,-2.6,-3.2,i,i,i
CN1CCN(S(=O)(=O)c2ccc(NC(=O)c3ccc(Br)o3)cc2)CC1,i,-1.8,-1.2,i,i,i
COc1ccccc1N(Cc1cc(=O)[nH]c2ccccc12)C(=O)c1ccc([N+](=O)[O-])cc1,i,0.5,1.1,i,i,i
CCOc1ccccc1C(=O)N/N=C/c1coc2ccc(Cl)cc2c1=O,i,-6.0,3.3,i,i,i
O=C(OCCNc1nc(-c2ccccc2)nc2ccccc12)c1ccncc1,i,9.6*,-5.1,i,i,i
Cc1ccc(/C=C(\CCC(=O)O)c2nc3ccccc3s2)cc1[N+](=O)[O-],i,8.8*,-1.5,i,i,i
O=C(O)C1=C(C(=O)Nc2cc(C(F)(F)F)ccc2Cl)CCCC1,i,3.5,9.9*,i,i,i
Cc1cc(C)c2c(CN3CCN(Cc4ccccc4)CC3)cc(=O)oc2c1C,i,9.8*,-1.4,i,i,i
SMILES,CHT inh,VIM-2 inhibitor,IMP-1 inhibitor,ANO1 block,CHT PAM,TMEM16A act
Cc1cc(C)c(O)c(-c2cc(C(=O)Nc3ccc(S(=O)(=O)N4CCOCC4)cc3)[nH]n2)c1,i,-4.2,-1.7,25*,i,i
CCOc1ccc(S(=O)(=O)N2CCC(C(=O)NCC3CCCO3)CC2)cc1Cl (stereo unspecified),i,-1.5,-1.4,i,i,i
C=CCN1C(=O)C(=O)N(CC(=O)NCC(=O)Nc2ccc(F)c(F)c2F)C1=O,·,·,·,·,·,i
Cc1nn(CCCC(=O)NCCCN2CCN(C)CC2)c(=O)c2c1sc1ccccc12,i,11.5*,-1.6,i,i,i
COC(=O)c1ccc(CNC(=O)C(NC(=O)c2ccco2)C(C)C)cc1 (stereo unspecified),i,-3.1,-2.2,i,i,i
CCc1ccccc1N(CC(=O)NC1CCCCC1)C(=O)CCC(=O)Nc1ccccn1,i,-3.7,-1.9,i,i,-5.75*
CCOC(=O)CSc1nnc2c3ccccc3n(CC)c2n1,i,7.9*,-2.7,i,i,i
O=S(=O)(c1ccc(Cl)cc1)N1CCC(N2CCCCCC2)CC1,i,-2.2,5.7*,i,i,i
CCC(=O)c1ccc(N2CCN(C(=O)Cc3ccccc3)CC2)c(F)c1,i,-3.5,-3.0,i,i,i
Cc1cccc(-c2cc3nc4c(c(N5CCCC(O)C5)n3n2)CCC4)c1 (stereo unspecified),i,-0.3,-2.7,i,i,i
COc1cccc(-c2nn(C)c3sc(C(=O)NCc4ccc(C)o4)cc23)c1,i,-1.3,4.7*,i,i,i
CN(/N=C/c1cc([N+](=O)[O-])ccc1O)c1ccccc1,i,-1.5,-2.9,i,i,i
CC1CN(C2CCCCC2)C(=O)NC1=O (stereo unspecified),·,·,·,·,·,i
NC(=O)c1ccc(-n2nnnc2SCC(=O)c2ccc(O)c(O)c2)cc1,i,11.0*,-0.5,i,i,i
CC1Oc2cc3oc4c(O)c(O)ccc4c(=O)c3c(O)c2C1(C)C (stereo unspecified),i,·,·,100*,i,i
CCCC(c1c(C)n(C)n(-c2ccccc2)c1=O)c1c(C)n(C)n(-c2ccccc2)c1=O,i,-2.8,-1.4,i,i,i
O=C(COC(=O)c1ccco1)Nc1ccc([N+](=O)[O-])cc1Cl,·,·,·,·,·,-26*
Clc1c(-c2nnc3n2CCC3)sc2ccccc12,i,4.4,-3.7,i,i,i
O=C1CC(=O)C(n2cncn2)C(c2cccc(Cl)c2)C1 (stereo unspecified),i,-3.7,-1.9,i,i,i
Cc1ccc2c(c1)c1ncnc(N3CCOCC3)c1n2C,i,7.7*,-4.0,i,i,i
CC[n+]1c(/C=C(\C)OC)sc2ccccc21,·,-4.1,-0.5,·,·,i
CN(C(=O)c1cccc(COc2ccc(Cl)cc2Cl)c1)c1ccccc1,i,-1.1,1.4,25*,i,i
Cc1ccc(C(C#N)c2ccc(C(=O)c3ccc(F)cc3)cc2)cc1 (stereo unspecified),i,-3.7,-2.5,25*,i,i
